Source: PubChem
CHRM5 PAM: CHRM5 positive allosteric modulation. CHO-K1 hM5, Fluo-8 calcium, ACh EC20 PAM; 0% = ACh EC20, 100% = ACh EC100. P08912. activation, % at 3 µM. 0.3% of 360,000 active. AID 624038;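 active = activation above the run cutoff, the mean activation of all test compounds plus 3 SD, cut at about 18% in these data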
Target sequence (P08912 whole entry, looked up): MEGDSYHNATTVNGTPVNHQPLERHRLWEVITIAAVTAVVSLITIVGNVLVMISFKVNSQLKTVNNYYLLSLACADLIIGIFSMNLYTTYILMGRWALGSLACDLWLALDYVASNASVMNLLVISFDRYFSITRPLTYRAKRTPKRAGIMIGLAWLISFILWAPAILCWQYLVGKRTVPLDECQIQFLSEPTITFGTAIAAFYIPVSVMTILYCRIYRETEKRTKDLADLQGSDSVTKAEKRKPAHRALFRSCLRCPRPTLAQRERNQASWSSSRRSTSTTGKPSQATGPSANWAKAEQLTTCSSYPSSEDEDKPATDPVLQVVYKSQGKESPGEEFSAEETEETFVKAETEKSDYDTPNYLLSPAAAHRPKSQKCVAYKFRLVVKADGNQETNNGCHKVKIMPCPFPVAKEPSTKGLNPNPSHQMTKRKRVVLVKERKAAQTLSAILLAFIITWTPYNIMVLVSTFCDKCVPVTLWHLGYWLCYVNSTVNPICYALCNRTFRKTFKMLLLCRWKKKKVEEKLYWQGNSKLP
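Assay system: CHO-K1 hM5 cells / Incubation: Fluo-8 loading 80 min at 37 °C plus 30 min room temperature / Technique: Fluo-8 calcium dye fluorescence, kinetic read / Repeats: single replicate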
CHRM4 PAM: CHRM4 positive allosteric modulation | activation, % at 3 µM | P08173 | 0.4% of 360,000 active | CHO-K1 hM4/Gqi5, Fluo-8 calcium fluorescence, ACh EC20; 0% = ACh EC20, 100% = maximal ACh | AID 624126;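 active = activation above its plate's cutoff, the mean activation of sample wells plus 3 SD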
CHRM4 antagonist: CHRM4 antagonism in calcium assay; inhibition, % at 3 µM; 0.73% of 360,000 active; P08173; CHO-hM4 cells, ACh EC80, Fluo-8 calcium fluorescence;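 active = inhibition above its plate's cutoff, the mean inhibition of sample wells plus 3 SD, cut at about 27% in these data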
M5 ag: agonists of human muscarinic M5 receptor (CHRM5). activation, % at 3 µM. 0.19% of 360,000 active. CHO-K1 hM5 cells, Fluo-8 calcium fluorescence; 0% DMSO wells, 100% maximal acetylcholine response. P08912. AID 624037;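 active = activation above the run's mean over test compounds plus 3 SD, cut at about 23% in these data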;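 note: signal is peak over basal fluorescence ratio across the kinetic read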
M5 antag: blocks acetylcholine activation of human M5 receptor | P08912 | CHO-hM5 cells, Fluo-8 calcium fluorescence, ACh EC80 | inhibition, % at 3 µM | 0.59% of 360,000 active | AID 624040;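 active = inhibition above a per-plate cutoff, the mean of that plate's test compounds plus 3 SD, cut at about 27% in these data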
CHRM4 agonist: CHRM4 agonism in calcium assay | CHO-K1 hM4/Gqi5, Fluo-8 calcium fluorescence; vehicle 0%, full acetylcholine response 100% | activation, % at 3 µM | 0.14% of 360,000 active;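 active = activation above the run mean over all test wells plus 3 SD, cut at about 32% in these data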;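 note: peak over basal fluorescence ratio per well then scaled between controls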
Each line names hits and unclear results; the compound was inactive in the other large screens. Hits are enriched below; roughly 1.8% of the tested compounds scored in any of these assays.

O=C(NCc1nnc(SC/C=C/c2ccccc2)o1)c1ccco1	none
CC(C)(C)NC(=O)NC(=O)COC(=O)C1=COCCO1	CHRM5 PAM 36
CC(C)Cc1nnc(NC(=O)c2ccc3c(c2)NC(=O)C(C)S3)s1 (centres undefined)	none
Nc1ccc2c(c1)Cc1cc([N+](=O)[O-])ccc1-2	M5 ag 35, M5 antag 28
COc1cccc(NC(=O)Nc2cc(Cl)ccc2C)c1	M5 antag 32
CC1(C(=O)NCc2ccccc2)CN(S(C)(=O)=O)CC(=O)N1Cc1cccc(F)c1 (centres undefined)	CHRM4 PAM 24
CCNC(=S)N/N=C/c1ccc(OCC(=O)Nc2ccc(OC)cc2)c(OC)c1	CHRM4 antagonist 31.5
CCOc1ccccc1NC(=O)c1cc(-c2ccccn2)nc2ccccc12	none
CCN(CC)c1c([N+](=O)[O-])c(=O)n(C)c2ccccc12	none
CCC(C)(C)n1nnnc1C(c1ccc(F)cc1)N1CCN(C(=O)c2ccco2)CC1 (centres undefined)	none
Cc1onc(-c2ccccc2Cl)c1C(=O)OCC(=O)N1CCCCC1	none
CN(C)CCCNC(=O)c1cc(Br)ccc1O	none
CC1(C)CC(C(CCN(Cc2ccccc2)C(=O)c2ccco2)c2ccc(F)cc2)CCO1 (centres undefined)	CHRM4 antagonist 27
COc1ccc(OC)c(C(=O)N(C)C2CCCN(Cc3ccccc3F)C2)c1 (centres undefined)	none
NC(N)=NS(=O)(=O)c1ccc(NC(=S)NC(=O)Cc2ccc(Cl)cc2)cc1	none
COC(=O)c1sc(NC(C)=O)c(C(=O)OC)c1C	CHRM4 PAM 21
O=C(Oc1ccc(Cl)c2cccnc12)C12CC3CC(CC(C3)C1)C2	none
Cc1noc(C)c1NC(=O)Nc1ccc2c(c1)C(=O)N([C@H](C)CO)C[C@H](C)[C@@H](CN(C)C(=O)Nc1c(C)noc1C)O2	none
COc1cccc(N2CCN(c3ccc4nnc(CCC(=O)Nc5ccccn5)n4n3)CC2)c1	none
Cc1cc(C)c(S(=O)(=O)Nc2ncccc2C)c(C)c1	none
COc1ccc(Nc2c(C3CC3)nc3nc(C)cc(C)n23)cc1	CHRM4 PAM 28
O=C(c1ccco1)N1CCN(C(=O)c2ccc(Br)o2)CC1	none
CC[N+](C)(CC)CCOC(=O)C1c2ccccc2Oc2ccccc21	CHRM4 antagonist 99, M5 antag 99
CCn1c(SCCN2CCCCC2)nnc1-c1ccc(S(=O)(=O)N2CCOCC2)cc1	CHRM4 antagonist 33
C=Cn1cc[n+](CC(=O)c2ccc(Cl)c(Cl)c2)c1	none
CC(=O)c1ccc(N2CCC(c3cc(-c4ccc(Cl)cc4Cl)n[nH]3)CC2)c([N+](=O)[O-])c1	CHRM4 antagonist 34
CCCCNc1c(CC(C)C)nc2nc(C)cc(C)n12	none
Cc1c(Cl)c(=O)oc2cc(OCC(=O)NCc3cccs3)ccc12	CHRM5 PAM 21.4
N#CCC(=O)Nc1ccc(C(=O)OCC(=O)Nc2ccccc2Sc2ccccc2)cc1	M5 antag 27.9
Cc1ccc(C)c(OCC(=O)N/N=C/c2ccc(N3CCOCC3)cc2)c1	none
CC(=O)C[C@H](O)CC(=O)[C@H]1OC(=O)CC/C=C\Cc2ccccc21	CHRM4 PAM 25
CC1Cc2cc(C3(O)C(=O)c4ccccc4C3=O)ccc2N1 (centres undefined)	CHRM4 antagonist 31
CCOC(=O)C1=CC[C@@H](c2ccccc2)N(S(=O)(=O)c2ccc(C)cc2)[C@@H]1C#N	none
COc1ccc(NC(=O)c2nc(S(=O)(=O)Cc3cccc(C)c3)ncc2Cl)c(OC)c1	none
CCOC(=O)C1[C@H]2C(=O)N(C(C)c3ccc(OC)cc3)C[C@]23C=C[C@H]1O3 (some centres undefined)	CHRM4 antagonist 74.7
COc1cc(C(=O)Nc2cccc(C(C)=O)c2)cc(OC)c1OC	none
CCCCCCN(C(=O)CCCN1C(=O)NC(c2ccc([N+](=O)[O-])cc2)C(C(=O)OCc2ccccc2)=C1C)C(C)C(=O)NCCCC (centres undefined)	none
CN(CCN1CCOCC1)C(=O)CC1C(=O)NCCN1Cc1ccccc1C(F)(F)F (centres undefined)	CHRM4 PAM 19.4
O=C(CCN1C(=O)c2ccccc2S1(=O)=O)NCc1ccccc1	none
COc1ccc(C(CNS(=O)(=O)c2ccc(NC(C)=O)c(OC)c2)N2CCCCC2)cc1 (centres undefined)	none
Cc1ccc(-n2nc3c(n2)/C(=N/O)CC/C3=N\O)cc1	CHRM5 PAM 34
c1ccc(N=Nc2cn[nH]c2-c2ccco2)cc1	none
CC(=O)Nc1ccc(NC(=S)NC(=O)C2CC2)cc1	CHRM4 PAM 25
Cc1cccc(C(=O)NC(=S)NNC(=O)c2ccc(Cl)cc2)c1	CHRM4 antagonist 40, M5 ag 90, M5 antag 30, CHRM4 agonist 132
COc1ccc([N+](=O)[O-])cc1N(CC(=O)N1CCOCC1)S(C)(=O)=O	none
CC(C)c1ccc(C(C(=O)NC2CCCCC2)N(C(=O)c2csnn2)C2CC2)cc1 (centres undefined)	none
c1ccc(CN2CCN(C3CCCSc4ccccc43)CC2)cc1 (centres undefined)	CHRM4 antagonist 35.4
COc1ccc(OCC(=O)NNC(=S)NC(=O)C2CC2)cc1	none
CC(C)(C)NC(=O)CN(Cc1ccc2c(c1)OCO2)C(=O)CNS(=O)(=O)c1ccc(F)cc1	CHRM5 PAM 26.9, CHRM4 PAM 44.7
O=S(=O)(c1ccccc1F)N1CCN(Cc2cc3c(cc2Br)OCCO3)CC1	none
COc1ccc(C)cc1NS(=O)(=O)c1ccc(Cl)nc1	none
O=C(NC1CCCC1)c1ccc2c(c1)N(Cc1ccccc1)CCS2	CHRM5 PAM 18.4
COc1ccc(C2(C)NC(=O)N(CC(=O)c3cc(C)n(C4CC4)c3C)C2=O)cc1 (centres undefined)	M5 ag 42.0, CHRM4 agonist 35.3
CCOC(=O)C1=CCN(S(=O)(=O)c2ccc(F)cc2)C1c1ccc(Cl)c(Cl)c1 (centres undefined)	none
CCn1c(NCc2ccc(N(C)C)cc2)nc2ccccc21	CHRM5 PAM 18
CN(C)c1ccc(/C=C/C(=O)c2ccc(O)cc2)cc1	M5 ag 229, M5 antag 50, CHRM4 agonist 51
CCCNC(=O)C1CCC(CNS(=O)(=O)c2cccc3nsnc23)CC1 (centres undefined)	CHRM4 PAM 15.8
Cc1cc(OCC(=O)Nc2cccc(S(=O)(=O)N3CCCCC3)c2)ccc1Cl	none
